# From PubChem
# An excerpt weighted towards active compounds, which were near 1.9% of everything screened.
# HCV core dimer – blocks dimerization of HCV core protein; 0.33% of 300,000 active; inhibition, % at 5 µM; AID 1899; TR-FRET GST/Flag-core106 dimerization, 1536-well;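 active = inhibition above the mean of all tested compounds plus 3 SD, set per screening campaign, cut at about 45% in these data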
#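 Material: GST/Flag-tagged HCV core106 proteins. Incubation: 4 h, 22.5 °C incubation. Read-out basis: inhibition (%) from 671 over 617 nm ratio. Measured by: TR-FRET, excitation 340 nm, emission 617 and 671 nm.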
# IMP-1 inh – inhibitors of Pseudomonas aeruginosa IMP-1 metallo-beta-lactamase; purified IMP-1, nitrocefin hydrolysis, epi-absorbance fluorescence; inhibition, % at 5.6 µM; 0.45% of 290,000 active; AID 1556;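 active = inhibition above the mean plus 3 SD of all compounds in the same screening run, cut at about 4.5% in these data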;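 also: 0% = IMP-1 with DMSO and 100% = DMSO wells lacking enzyme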
#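 Test system: recombinant IMP-1 enzyme, purified / Medium: HEPES buffer pH 7.1 with ZnSO4 and Brij 35 / Doses: single dose, 5.6 µM / Times: 25 °C, 15 min preincubation, 25 min reaction / Detection: Epi-absorbance via hydrolysed-nitrocefin quenching of white-plate fluorescence, 480/530 nm, EDTA stop / Evaluation: percent inhibition from optical density relative to buffer-blank wells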
# VIM-2 inh – blocks Pseudomonas aeruginosa VIM-2 metallo-beta-lactamase | 0.89% of 290,000 active | purified VIM-2, nitrocefin hydrolysis, epi-absorbance fluorescence | inhibition, % at 5.6 µM | AID 1527;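 active = inhibition above the mean of all tested compounds plus 3 SD, cutoff set per screening run, cut at about 7.5% in these data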;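 also: red hydrolysis product quenches plate fluorescence so inhibitors raise well fluorescence; 0% = enzyme with DMSO and 100% = DMSO without enzyme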
# NadD inh – blocks S. aureus nicotinate mononucleotide adenylyltransferase; purified NadD enzyme, colorimetric absorbance read-out; inhibition, % at 20 µM; 0.78% of 360,000 active; in the data active = inhibition above about 26%
# NadD inh conf – confirmation of Staphylococcus aureus NadD inhibitors; 13% of 2,000 active; shares compounds with NadD inh; inhibition, % at 20 µM; purified S. aureus NadD, colorimetric enzyme assay; AID 624309; in the data active = inhibition mostly above about 42%, no sharp cut-off; inactive = mostly below about 42%
# Starred values were filed as active, the others as inactive; · = not tested or not shown.
SMILES,HCV core dimer,IMP-1 inh,VIM-2 inh,NadD inh,NadD inh conf
CN(C)CCN1C(=O)C2C3C=CC(C3)C2C1=O (stereo not drawn),7,-3,1,1,·
O=C(Nc1ccc2oc(-c3cccc4ccccc34)nc2c1)c1ncn[nH]1,22,-3,-5,27*,-2
Cc1cccc(N2CCN(C3=NC(=O)/C(=C\c4cn[nH]c4-c4ccccc4)S3)CC2)c1,20,-1,0,25,·
COc1cccc(/C=C2/Sc3ccc(C(=O)NCCN4CCCCCC4)cc3NC2=O)c1,-11,-1,6,42*,-2
O=c1[nH]c2c(s1)C(c1ccc(O)cc1)C1C3CCC(C3)C1S2 (stereo not drawn),3,-1,4,7,·
Cc1cccc(N2CC(C(=O)Nc3nnc(SCc4ccccn4)s3)CC2=O)c1 (stereo not drawn),34,-1,-4,28,·
Cc1ccc(NC(=O)COC(=O)c2ccc3c(c2)NC(=O)C2CCCN32)cc1 (stereo not drawn),27,-2,-2,38*,32
CC1(c2ccccc2)CC(C)(C)n2c(O)c(C3=NC(=S)NC3=O)c3cccc1c32 (stereo not drawn),7,-2,-3,33*,-1
Cc1cc(-c2csc(NC(=O)c3ccccc3C(F)(F)F)n2)c(C)n1Cc1ccccc1,37,-1,-1,33*,20
CCCCn1c(N)c(N(CC(C)C)C(=O)C2CC(=O)N(Cc3ccco3)C2)c(=O)[nH]c1=O (stereo not drawn),-2,-2,0,-5,·
COc1ccc(CN(C)C(=O)c2ccc(OCC(=O)Nc3cccc(C(F)(F)F)c3)c(OC)c2)cc1,·,·,·,-6,·
O=C(Nc1ccc(OC(F)(F)F)cc1)C1CCCN(S(=O)(=O)c2cnc[nH]2)C1 (stereo not drawn),-2,-1,0,-5,·
Cc1nn(-c2ccccc2)c(N2CCCC2)c1/C=N/Nc1ccc(S(=O)(=O)Nc2ccccc2)cc1[N+](=O)[O-],41,2,0,47*,22
CSc1ncccc1C(=O)Nc1ccc2c(c1)OCCO2,·,·,·,0,·
O=C1N=c2ccccc2=C1c1sc(Nc2cccc(O)c2)nc1O,-8,-6,-3,16,·
Cn1c(=O)c2sccc2n2c(CCCC(=O)Nc3ccccc3)nnc12,-2,-5,0,0,·
CCn1cc(C(=O)Nc2sc(C)c(C)c2C(=O)OC)cn1,8,-6,1,-3,·
CCOC(=O)c1ccc(NC(=S)N2CCN(CCNC3=CC(=O)CC(C)(C)C3)CC2)cc1,-5,-4,-3,-1,·
CCOC(=O)Cn1c(=NC(=O)c2cc(-c3cccs3)nc3ccccc23)sc2cc(S(N)(=O)=O)ccc21,-10,-3,-1,56*,61*
CCc1ccc(CN2CCC(n3nccc3NC(=O)c3ccccc3OC)CC2)o1,·,·,·,0,·
Cc1ccc(-c2nc3c4ccccc4ccn3c2Cc2ccccc2C(F)(F)F)cc1,·,·,·,31*,18
CCN(CC)S(=O)(=O)c1ccc(C(=O)Nc2nnc(NC(=S)Nc3ccccc3)s2)cc1,25,-2,-4,47*,22
N#CCC(=O)Nc1ccc(C(=O)OC(C(=O)Nc2ccc([N+](=O)[O-])cc2Br)c2ccccc2)cc1 (stereo not drawn),·,·,·,46*,39
Cn1c(SCC(=O)N2c3ccccc3CCc3ccccc32)nnc1-c1cc2ccccc2cc1O,22,-4,-4,56*,52*
CCN1CCN(Cc2ccc(NC(=O)c3cc(NC(=O)c4cncc(-c5cccs5)c4)cc(OC)c3)cc2C(F)(F)F)CC1,-22,-2,0,34*,11
SMILES,HCV core dimer,IMP-1 inh,VIM-2 inh,NadD inh,NadD inh conf
CCc1cc2c(=O)nc3n(c2s1)Cc1ccccc1/C3=C(/O)c1ccc(F)cc1,30,-2,-2,36*,10
Cc1ccc(S(=O)(=O)N(C)C)cc1NC(=O)C(C)OC(=O)C1CCCCC1 (stereo not drawn),·,·,·,-1,·
CCCCC1=CC2=CC(=O)C(C)(OC(=O)c3cccs3)C(=O)C2=CO1 (stereo not drawn),6,·,·,32*,47*
CCCOc1cccc(-c2cc(C(=O)N/N=C/c3ccccn3)c3ccccc3n2)c1,·,-5,-7,20,·
O=C(NCc1nc2ccccc2[nH]1)C1=C[C@H](c2csc3ccccc23)C[C@H](OCc2ccc(CO)cc2)O1,16,·,·,32*,45
CCN(CC)CCCN(Cc1cc2cc3c(cc2[nH]c1=O)OCO3)C(=O)Nc1ccccc1OC,1,0,-1,-7,·
CCOC(=O)c1cc2c(=O)n3cccc(C)c3nc2n(CC(C)C)c1=NC(=O)c1ccco1,9,-1,5,9,·
COc1cc(OC)c2c(-c3ccccc3)cc(=O)oc2c1C(CC(=O)N1CCN(c2ccccc2)CC1)c1ccc(N(C)C)cc1 (stereo not drawn),26,·,·,30*,1
O=[N+]([O-])c1ccc(N2CCN(S(=O)(=O)c3ccc(Cl)cc3)CC2)cc1NCc1cccnc1,42,-2,-7,32*,23
COc1cc2nc(SCc3ccc(C(F)(F)F)cc3)n(Cc3cccs3)c(=N)c2cc1OC,1,0,0,8,·
CN=c1scc(-c2ccccc2F)n1/N=C/c1ccc(O)c(O)c1O,·,0,0,23,·
COc1ccc(Cc2c(-c3ccc(F)cc3)nc3ccc(Cl)cn23)c(C)c1,·,·,·,5,·
Cc1nc(N2N=C(c3ccc(Cl)cc3)CC2c2ccco2)sc1C(=O)N(C)C (stereo not drawn),10,-5,4,10,·
COc1cccc(N2CC(C(=O)Nc3nnc(SCC(=O)Nc4cc(C)on4)s3)CC2=O)c1 (stereo not drawn),16,-3,-3,41*,3
O=S(=O)(c1ccc(NC(=S)N/N=C/c2ccc(Oc3ccccc3)cc2)cc1)N1CCOCC1,14,-3,-3,28*,-3
Nc1nonc1-n1nnc(C(=O)N/N=C/c2cccnc2)c1CSC1=NCCS1,2,-3,-2,-6,·
COc1ccc(/C=N/NC(=O)c2cc(-c3ccc(C)cc3C)nc3ccccc23)cc1COC(C)=O,27,-4,-2,38*,-3
CC(C)C1Cc2[nH]c(=S)[nH]c(=O)c2C(c2ccc(Cl)cc2)O1 (stereo not drawn),·,·,·,-1,·
N#C/C(=C/c1cn(-c2ccccc2)nc1-c1cccc(S(=O)(=O)N2CCCC2)c1)C(=O)NCc1ccco1,71*,-1,0,46*,49*
O=C(Cn1c2ccccc2c2nc3n(c(=O)c21)CCCS3)Nc1ccccc1,7,0,1,10,·
CCOC(=O)c1cc2c(=O)n3ccccc3nc2n(Cc2ccco2)c1=NC(=O)c1cccc(OC)c1,23,-2,4,45*,8
O=C(CSc1nnc(-c2ccc3c(c2)OCO3)o1)Nc1ncc(C(F)(F)F)cc1Cl,11,-2,0,34*,5
CCN(CC)c1ccc(/C=N/N2C(C)CCCC2C)c(O)c1 (stereo not drawn),-3,-1,-4,-11,·
O=C(c1ccc(C#CC2(O)CCCCC2)cc1)N1CCN(Cc2ccccc2)CC1,2,-2,-2,-3,·
CC[C@]12c3[nH]c4cc(-c5ccco5)ccc4c3CCN1C(=O)[C@@H](CC(=O)NCC13CC4CC(CC(C4)C1)C3)C[C@@H]2C(=O)N1CCN(C(=O)c2ccco2)CC1,·,·,·,40*,20
Cc1nc(SCc2nc3c(C)cccc3[nH]2)c2oc3ccccc3c2n1,·,·,·,5,·
CC1CCN(C(=O)CN2C(=O)NC3(CCC(C)CC3)C2=O)CC1 (stereo not drawn),·,·,·,-6,·
O=C1Cc2cccc(=O)c(O)c2C(=O)O1,·,·,·,-2,·
